From PubChem BioAssay
This is a sample that favours compounds with a hit; in the whole collection about 3.5% have one here.
RGS4 inh: inhibitors of human RGS4; HEK293 M3R/RGS4 inducible, Fluo-4 calcium flux; active compounds read high; triggered by carbachol at its EC20; P49798; hit rate 0.45% among 310,000; B-score at 10 µM;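 active = B-score, a plate-corrected calcium signal, over three deviations above library mean, with baseline fluorescence within five deviations of library mean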;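 also: RGS4 expression induced by doxycycline in cells with stable M3 receptor; B-score is computed from the integrated fluorescence ratio over baseline after carbachol; higher B-score means a larger calcium signal and so more RGS4 inhibition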
Target sequence (P49798 whole entry, looked up): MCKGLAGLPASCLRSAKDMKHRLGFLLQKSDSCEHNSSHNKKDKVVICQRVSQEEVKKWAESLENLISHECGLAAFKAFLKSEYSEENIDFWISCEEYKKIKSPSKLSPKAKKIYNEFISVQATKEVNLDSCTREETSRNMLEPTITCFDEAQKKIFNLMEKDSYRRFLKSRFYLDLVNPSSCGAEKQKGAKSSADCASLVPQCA
MrgX1 antag: blocks BAM8-22 activation of human MrgX1 receptor; Q96LB2; MRGX1-HEK293 calcium flux, Fluo-4, BAM8-22 antagonism; active compounds read low; B-score at 10 µM; hit rate 1.3% among 310,000; AID 588676;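 active = calcium-response B-score plate-corrected more than 3 library SD below zero, starting fluorescence within 5 deviations, no agonist response on first addition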;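 also: peak minus trough fluorescence over baseline after final BAM8-22 challenge near maximal dose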
Target sequence (Q96LB2 whole entry, looked up): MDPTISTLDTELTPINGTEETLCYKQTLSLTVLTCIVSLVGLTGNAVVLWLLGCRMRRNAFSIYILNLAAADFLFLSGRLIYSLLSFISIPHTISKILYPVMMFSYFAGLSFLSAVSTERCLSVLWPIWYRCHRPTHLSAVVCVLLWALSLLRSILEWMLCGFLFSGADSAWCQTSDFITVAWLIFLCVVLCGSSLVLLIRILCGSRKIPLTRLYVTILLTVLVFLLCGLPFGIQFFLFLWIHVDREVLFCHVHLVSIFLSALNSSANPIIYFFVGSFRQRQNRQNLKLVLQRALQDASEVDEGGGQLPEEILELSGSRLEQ
MrgX1 allo act: allosterically activates human MrgX1 receptor signaling; Q96LB2; AID 588675; hit rate 0.63% among 310,000; MrgX1-HEK293, Fluo-4 calcium flux, FDSS; active compounds read high; B-score at 10 µM;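 active = plate-corrected calcium response at least 3 library SD above typical, normal starting fluorescence, not activating the receptor alone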;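 also: compound read alongside a low EC10 to EC30 dose of BAM8-22 agonist; peak minus trough fluorescence over baseline measured at the second addition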
RGS4 act: potentiators or activators of RGS4; HEK293 M3R/inducible RGS4, carbachol calcium flux Fluo4; active compounds read low; B-score at 10 µM; hit rate 0.92% among 310,000; AID 463111;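 active = B-score of the integrated calcium signal more than 4 SD below the library mean, with starting fluorescence not abnormally high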;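 also: negative B-score means reduced calcium response which marks RGS4 activation or potentiation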
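Test system: HEK293 cells with stable M3R and inducible RGS4; also added: carbachol at ECmax as muscarinic agonist stimulus; schedule: dye loading 30 min 37 °C, buffer rest 30 min RT; technique: kinetic calcium fluorescence imaging with Fluo4-AM dye, 2 µM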
MrgX1 agonist: agonists of human MrgX1 receptor; Q96LB2; MrgX1-HEK293 cells, Fluo-4 calcium fluorescence, agonist mode; active compounds read high; B-score at 10 µM; hit rate 0.44% among 310,000;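 active = calcium response B-score plate-corrected fluorescence ratio at least 3 library SD, with starting fluorescence B-score inside 5 SD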
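Test system: HEK293 cells stably expressing human MrgX1 receptor; amount: 15,000 cells per well; doses: compound delivered in addition one of three; times: overnight plating before 1 h dye loading; detection: Fluo-4 NW calcium-flux fluorescence, kinetic read; read-out basis: B-scored fluorescence response ratio; controls: positive and negative controls per plate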
MrgX1 allo conf: confirmation of human MrgX1 receptor positive allosteric modulators | shares compounds with MrgX1 allo act | MrgX1-HEK293, Fluo-4 calcium fluorescence, FDSS | activation (ratio percentage), % at 10 µM | hit rate 13% among 1,200;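 active = ratio at least 3 SD above the weak peptide control, stable starting fluorescence, no direct agonism earlier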;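 also: compound followed by low BAM8-22 agonist challenge near EC20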
HEK293 Ca flux: counter-screen for MrgX1 antagonists: effect in parental HEK293 cells | shares compounds with MrgX1 antag | Fluo-4 calcium fluorescence, FDSS | fluorescence ratio F(max-min)/F0 at 10 µM | hit rate 2% among 4,000;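 active = duplicate-averaged calcium fluorescence ratio at least three times the standard deviation of buffer wells, a nonspecific response in parental cells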
HEK293 Ca counter: MrgX1 allosteric activator counter-screen hit in parental HEK293 cells. shares compounds with MrgX1 antag. hit rate 0.4% among 4,000. parental HEK293 calcium flux, Fluo-4 fluorescence ratio; active compounds read high. fluorescence ratio F(max-min)/F0 at 10 µM;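 active = calcium fluorescence ratio, averaged over duplicates, at least 3 SD of the buffer-well ratio, meaning a nonspecific response in receptor-free cells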;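 also: untransfected parental HEK293 lacking MrgX1 used as counterscreen for MrgX1 allosteric activators; fluorescence change taken during the second addition on a kinetic imager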
HEK293 Ca cntr2: counter-screen for MrgX1 activators: effect in parental HEK293 cells | hit rate 8.7% among 4,000 | fluorescence ratio F(max-min)/F0 at 10 µM | shares compounds with MrgX1 antag | AID 624115 | Fluo-4 calcium fluorescence (FDSS); active compounds read high;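 active = calcium fluorescence ratio at least three times the spread of buffer wells, meaning a non-specific response in parental cells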
* marks the source's active call; other numbers are inactive results.

C=CCN1C(=O)/C(=c2\sc3nc(=O)c(Cc4ccc(OC)c(OC)c4)nn3c2=O)c2ccccc21 was read as RGS4 inh inactive, MrgX1 antag inactive, MrgX1 allo act inactive, RGS4 act inactive and MrgX1 agonist inactive.
Screening CC(NC(=O)Nc1ccc(Br)cc1)C(C)(C)C (stereo unspecified) returned RGS4 inh inactive, MrgX1 antag inactive, MrgX1 allo act 7.8*, RGS4 act inactive, MrgX1 agonist inactive, MrgX1 allo conf inactive, HEK293 Ca flux inactive, HEK293 Ca counter inactive and HEK293 Ca cntr2 inactive.
`CCOC(=O)Cc1csc(NC(=O)c2ccc(Br)cc2)n1` gave RGS4 inh inactive, MrgX1 antag inactive, MrgX1 allo act 12*, RGS4 act inactive, MrgX1 agonist inactive, MrgX1 allo conf inactive, HEK293 Ca flux inactive, HEK293 Ca counter inactive and HEK293 Ca cntr2 inactive.
`O=S(=O)(c1ccccc1Cl)N1CCC(Cc2ccccc2)CC1` gave RGS4 inh inactive, MrgX1 antag inactive, MrgX1 allo act inactive, RGS4 act inactive and MrgX1 agonist inactive.
Screening Cc1ccccc1S(=O)(=O)Cc1ccc(C(=O)NC(C)c2ccc3c(c2)OCCO3)o1 (stereo unspecified) returned RGS4 inh inactive, MrgX1 antag inactive, MrgX1 allo act inactive, RGS4 act inactive and MrgX1 agonist inactive.
`COc1ccc(Br)c(C(=O)Nc2ccc(F)cc2)c1` gave RGS4 inh inactive, MrgX1 antag inactive, MrgX1 allo act 6.9*, RGS4 act inactive, MrgX1 agonist inactive, MrgX1 allo conf inactive, HEK293 Ca flux inactive, HEK293 Ca counter inactive and HEK293 Ca cntr2 inactive.
COc1nc(Oc2ccc(C(=O)O)cc2)nc(Oc2ccc(C(=O)O)cc2)n1 was read as RGS4 inh inactive, MrgX1 antag inactive, MrgX1 allo act inactive, RGS4 act inactive and MrgX1 agonist inactive.
Cc1cc(C(=O)NC2CCCCC2)c2cc(F)ccc2n1 was read as RGS4 inh inactive, MrgX1 antag inactive, MrgX1 allo act inactive, RGS4 act inactive and MrgX1 agonist inactive.
For CCn1nc(C)c(CNC(=O)CCc2nnc(Cc3c[nH]c4ccccc34)o2)c1C the results were RGS4 inh inactive, MrgX1 antag inactive, MrgX1 allo act inactive, RGS4 act inactive and MrgX1 agonist inactive.
`Cn1c(CNC(=O)c2cccs2)nnc1SCC(=O)Nc1ccccc1` gave RGS4 inh inactive, MrgX1 antag inactive, MrgX1 allo act inactive, RGS4 act inactive and MrgX1 agonist inactive.
O=C(NC(=S)Nc1cc(S(=O)(=O)N2CCOCC2)ccc1N1CCOCC1)C1CCCC1 was read as RGS4 inh inactive, MrgX1 antag inactive, MrgX1 allo act 7.1*, RGS4 act inactive, MrgX1 agonist inactive, MrgX1 allo conf 6.4%*, HEK293 Ca flux inactive, HEK293 Ca counter inactive and HEK293 Ca cntr2 inactive.
`CN(C)c1nc(N)nc(N(c2ccccc2)c2ccccc2)n1` gave RGS4 inh inactive, MrgX1 antag inactive, MrgX1 allo act 7.4*, RGS4 act inactive, MrgX1 agonist inactive, MrgX1 allo conf inactive, HEK293 Ca flux inactive, HEK293 Ca counter inactive and HEK293 Ca cntr2 inactive.
Screening C=CCc1c(C)nc(SC)nc1Nc1ccc(C(C)=O)cc1 returned RGS4 inh inactive, MrgX1 antag inactive, MrgX1 allo act 7*, RGS4 act inactive, MrgX1 agonist inactive, MrgX1 allo conf inactive, HEK293 Ca flux inactive, HEK293 Ca counter inactive and HEK293 Ca cntr2 inactive.
For CCc1ccccc1N(CC(=O)NC(C)(C)C)C(=O)CCC(=O)Nc1ccccn1 the results were RGS4 inh inactive, MrgX1 antag inactive, MrgX1 allo act inactive, RGS4 act inactive and MrgX1 agonist inactive.
`COc1ccc(C(=O)Nc2cc(=O)n(C)c(=O)n2C)cc1OC` gave RGS4 inh inactive, MrgX1 antag inactive, MrgX1 allo act inactive, RGS4 act inactive and MrgX1 agonist inactive.
Screening C/[N+]([O-])=C\c1coc2ccccc2c1=O returned RGS4 inh inactive, MrgX1 antag inactive, MrgX1 allo act inactive, RGS4 act inactive and MrgX1 agonist inactive.
Screening Cc1ccc(N(C(=O)Cn2nnc3ccccc32)C(C(=O)NCc2ccco2)c2ccc(C)o2)cc1 (stereo unspecified) returned RGS4 inh inactive and RGS4 act inactive.
Screening O=C(Nc1ccc(Oc2ccc(NC(=O)C3CCCO3)cc2)cc1)C1CCCO1 (stereo unspecified) returned RGS4 inh inactive, MrgX1 antag inactive, MrgX1 allo act inactive, RGS4 act inactive and MrgX1 agonist inactive.
CCS(=O)(=O)c1nn2c(N)c(/C=C3/C=CC(=O)C(OC)=C3)c(=O)nc2s1 was read as RGS4 inh inactive, MrgX1 antag inactive, MrgX1 allo act 28*, RGS4 act inactive, MrgX1 agonist inactive, MrgX1 allo conf inactive, HEK293 Ca flux inactive, HEK293 Ca counter inactive and HEK293 Ca cntr2 63*.
Screening CCOC(=O)c1c(C)nc2ccccc2c1-c1ccccc1 returned RGS4 inh inactive, MrgX1 antag inactive, MrgX1 allo act 7.6*, RGS4 act inactive, MrgX1 agonist inactive, MrgX1 allo conf inactive, HEK293 Ca flux inactive, HEK293 Ca counter inactive and HEK293 Ca cntr2 inactive.
Cc1ccc(NC2(C#N)C(=O)Nc3ccccc32)cc1C (stereo unspecified) was read as RGS4 inh inactive, MrgX1 antag inactive, MrgX1 allo act 9*, RGS4 act inactive, MrgX1 agonist inactive, MrgX1 allo conf inactive, HEK293 Ca flux inactive, HEK293 Ca counter inactive and HEK293 Ca cntr2 47*.
For CC(=O)N1CCSc2ccc(S(=O)(=O)NCCc3cccc(C)c3)cc21 the results were RGS4 inh inactive, MrgX1 antag inactive, MrgX1 allo act inactive, RGS4 act inactive and MrgX1 agonist inactive.
